Measured values reported in ChEMBL document CHEMBL1157153, “Novel cyclohexene derivatives as anti-sepsis agents: synthetic studies and inhibition of NO and cytokine production” (Bioorg Med Chem, 2008).

Assays:
RAW264.7 [1] = test: Suppression of LPS-induced NO production in mouse RAW264.7 cells by fluorometric assay; assay type: functional, cell-based
Outline: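 RAW264.7 cells were seeded at 1 × 10⁵ cells/well and incubated overnight. Supernatant was removed and cells were stimulated with 10 ng/mL LPS plus graded compound concentrations for 20 h at 37 °C, 5% CO₂. The medium was phenol red-free RPMI1640 with 1% heat-inactivated FBS. Compounds came from 10 mM DMF stocks diluted in medium. Supernatant nitrite was read with DAN, then NaOH, as fluorescence at ex 355/em 460 nm.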

Mus musculus [2] = test: Protective effect against lethal septic shock in mouse endotoxin shock model assessed as survival at 10 mg/kg, iv; assay type: functional, organism-based; design: dose 10 mg/kg
Outline: (§1)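 Mice got a lethal LPS dose of 7 mg/kg ip. Compound was given iv 1 h before LPS, in 10% (w/v) glucuronylglucosyl-β-cyclodextrin sodium salt. Survival was recorded over 7 days after LPS, with 7–10 mice per group.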

Mus musculus [3] = test: Protective effect against lethal septic shock in mouse endotoxin shock model assessed as survival at 1 mg/kg, iv; assay type: functional, organism-based; design: dose 1 mg/kg; outline: as §1
Mus musculus [4] = test: Protective effect against lethal septic shock in iv dosed mouse endotoxin shock model; assay type: functional
Outline: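 Mice challenged with a lethal dose of LPS (7 mg/kg ip). Compounds were dissolved in 10% (w/v) glucuronylglucosyl-beta-cyclodextrin sodium salt and given intravenously at 1, 3 and 10 mg/kg, 1 h before LPS. Vehicle-dosed mice served as controls. Survival was recorded for 7 days after challenge and reported as survivors/total. ED50 is given in mg/kg.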

RAW264.7 [5] = test: Suppression of LPS-induced TNFalpha production in mouse RAW264.7 cells; assay type: functional, cell-based
Outline: (§2)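 IC50 is the concentration cutting TNF-α or IL-6 production to 50% of control. Values are means ± SD from three or four experiments.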

Mus musculus [6] = test: Suppression of LPS-induced serum NO production in mouse endotoxin shock model at 10 mg/kg, iv administered 1 hr before LPS challenge by fluorometric assay
Mus musculus [7] = test: Suppression of LPS-induced serum NO production in mouse endotoxin shock model at 3 mg/kg, iv administered 1 hr before LPS challenge by fluorometric assay
RAW264.7 [8] = test: Suppression of LPS-induced IL6 production in mouse RAW264.7 cells; assay type: functional, cell-based; outline: as §2
Mus musculus [9] = test: Suppression of LPS-induced serum NO production in mouse endotoxin shock model at 1 mg/kg, iv administered 1 hr before LPS challenge by fluorometric assay

| IC50 (RAW264.7 [1]; Mus musculus, RAW264.7) | Structure (SMILES) | further results |
| --- | --- | --- |
| 14 nM | CCOC(=O)C1=CCCCC1S(=O)(=O)Cc1cccc(Cl)c1 (stereo not given) | – |
| – | CCOC(=O)C1=CCCC[C@H]1S(=O)(=O)[C@@H](C)c1ccc(F)cc1Cl | Activity (Mus musculus [2]): Non-toxic; Activity (Mus musculus [3]): Toxic; ED50 (Mus musculus [4]): 5.6 mg/kg; IC50 (RAW264.7 [5]): 20 nM; inhibition in vivo at 10 mg/kg (Mus musculus [6]): 78%; inhibition in vivo at 3 mg/kg (Mus musculus [7]): 55.7%; IC50 (RAW264.7 [8]): 1.8 nM; inhibition in vivo at 1 mg/kg (Mus musculus [9]): -10.1% |
| 14 nM | CCOC(=O)C1=CCCCC1S(=O)(=O)Cc1ccc(F)cc1F (stereo not given) | – |
| – | CCOC(=O)C1=CCCCC1S(=O)(=O)Cc1ccccc1Cl (single isomer, unassigned; (-)) | IC50 (RAW264.7 [1]; raw264.7): 1200 nM |
| 101 nM | CCOC(=O)C1=CCCCC1S(=O)(=O)Cc1cc2ccccc2s1 (stereo not given) | – |
| 1010 nM | CCOC(=O)C1=CCCCC1S(=O)(=O)Cc1c[nH]c2ccccc12 (stereo not given) | – |
| 100 nM | CCOC(=O)C1=CCCCC1S(=O)(=O)Cc1cccc(F)c1F (stereo not given) | – |
| – | CCOC(=O)C1=CCCCC1S(=O)(=O)C(C)c1ccccc1 (stereo in doubt; 19a) | IC50 (RAW264.7 [1]; raw264.7): 100 nM |
| – | CCOC(=O)C1=CCCCC1S(=O)(=O)Cc1ccc(F)cc1Cl (stereo in doubt; 10a) | IC50 (RAW264.7 [1]; raw264.7): 10 nM; IC50 (RAW264.7 [5]): 21 nM; IC50 (RAW264.7 [8]): 4.8 nM |
| 101 nM | CCOC(=O)C1=CCCCC1S(=O)(=O)Cc1ccccc1 (stereo not given) | – |
| 14 nM | CCCOC(=O)C1=CCCCC1S(=O)(=O)Cc1ccc(F)cc1Cl (stereo not given) | – |
| 101 nM | CCOC(=O)C1=CCCCC1S(=O)(=O)Cc1ccc(Cl)cc1 (stereo not given) | – |
| 99 nM | COC(=O)C1=CCCCC1S(=O)(=O)Cc1ccc(F)cc1Cl (stereo not given) | – |
| 729 nM | CCOC(=O)C1=CCCCC1S(=O)(=O)C(CF)c1ccc(F)cc1Cl (stereo in doubt; 26b) | – |
| 12 nM | CCOC(=O)C1=CCCCC1S(=O)(=O)Cc1cccc(Cl)c1F (stereo not given) | – |
| 104 nM | CCOC(=O)C1=CCCCC1S(=O)(=O)Cc1ccc(Cl)cc1F (stereo not given) | – |
| 5640 nM | CCOC(=O)C1=CCCCC1SCc1ccc(F)cc1Cl (stereo not given) | – |
| – | CCOC(=O)C1=CCCCC1S(=O)(=O)Cc1ccc(F)cc1Cl (single isomer, unassigned; (+)) | IC50 (RAW264.7 [1]; raw264.7): 5.7 nM |
| 134 nM | CCOC(=O)C1=CCCCC1S(=O)(=O)Cc1cc2ccccc2o1 (stereo not given) | – |
| 97 nM | CCOC(=O)C1=CCCCC1S(=O)(=O)Cc1ccccc1F (stereo not given) | – |
| – | CCOC(=O)C1=CCCCC1S(=O)(=O)C(C)c1ccc(F)cc1Cl (stereo in doubt; 22a) | IC50 (RAW264.7 [1]; raw264.7): 14 nM; IC50 (RAW264.7 [5]): 42 nM; IC50 (RAW264.7 [8]): 5.8 nM |
| 4.5 nM | CCOC(=O)C1=CCCCC1S(=O)(=O)Nc1ccc(F)cc1Cl (stereo not given) | – |
| – | CCOC(=O)C1=CCCCC1S(=O)(=O)C(C)c1ccc(F)cc1Cl (single isomer, unassigned; (+)) | IC50 (RAW264.7 [1]; raw264.7): 4 nM |
| 53 nM | CCOC(=O)C1=CCCCC1S(=O)(=O)Cc1ccc(Cl)c(Cl)c1 (stereo not given) | – |

| IC50 (RAW264.7 [1]; Mus musculus, RAW264.7) | Structure (SMILES) | further results |
| --- | --- | --- |
| – | CCOC(=O)C1=CCCCC1S(=O)(=O)Cc1ccccc1Cl (single isomer, unassigned; (+)) | IC50 (RAW264.7 [1]; raw264.7): 11 nM |
| – | CCOC(=O)C1=CCCCC1S(=O)(=O)C(C)c1ccc(F)cc1Cl (single isomer, unassigned; (-)) | IC50 (RAW264.7 [1]; raw264.7): 1300 nM |
| 106 nM | CCOC(=O)C1=CCCCC1S(=O)(=O)Cc1coc2ccccc12 (stereo not given) | – |
| > 10000 nM | O=S(=O)(Cc1ccc(F)cc1Cl)C1CCCC=C1CO (stereo not given) | – |
| 100 nM | CC(C)OC(=O)C1=CCCCC1S(=O)(=O)Cc1ccc(F)cc1Cl (stereo not given) | – |
| – | CCOC(=O)C1=CCCCC1S(=O)(=O)C(CF)c1ccc(F)cc1Cl (stereo in doubt; 26a) | IC50 (RAW264.7 [1]; raw264.7): 435 nM |
| > 10000 nM | CC(=O)OCC1=CCCCC1S(=O)(=O)Cc1ccc(F)cc1Cl (stereo not given) | – |
| 65 nM | CCOC(=O)C1=CCCCC1S(=O)(=O)Cc1cccc(Cl)c1Cl (stereo not given) | – |
| > 10000 nM | CCC(O)C1=CCCCC1S(=O)(=O)Cc1ccc(F)cc1Cl (stereo not given) | – |
| 904 nM | CCOC(=O)C1=CCCCC1S(=O)(=O)Oc1ccc(F)cc1Cl (stereo not given) | – |
| – | CCOC(=O)C1=CCCCC1S(=O)(=O)Cc1ccc(F)cc1Cl (stereo in doubt; (-)-10a) | IC50 (RAW264.7 [1]; raw264.7): 10000 nM |
| 11 nM | CCCC(=O)C1=CCCCC1S(=O)(=O)Cc1ccc(F)cc1Cl (stereo not given) | – |
| 13 nM | CCOC(=O)C1=CCCCC1S(=O)(=O)Cc1ccc(F)c(Cl)c1 (stereo not given) | – |
| 60 nM | CCOC(=O)C1=CCCCC1S(=O)(=O)Cc1ccc(Cl)cc1Cl (stereo not given) | – |
| 103 nM | CCCCOC(=O)C1=CCCCC1S(=O)(=O)Cc1ccc(F)cc1Cl (stereo not given) | – |
| – | CCOC(=O)C1=CCCCC1S(=O)(=O)C(C)c1ccccc1 (stereo in doubt; 19b) | IC50 (RAW264.7 [1]; raw264.7): 1320 nM |
| 1410 nM | CCOC(=O)C1=CCCCC1S(=O)(=O)Cc1ccncc1 (stereo not given) | – |
| 105 nM | CCOC(=O)C1=CCCCC1S(=O)(=O)Cc1ccsc1 (stereo not given) | – |
| 64 nM | CCC(=O)C1=CCCCC1S(=O)(=O)Cc1ccc(F)cc1Cl (stereo not given) | – |
| – | CCOC(=O)C1=CCCCC1S(=O)(=O)Cc1ccccc1Cl (stereo in doubt; 10e) | IC50 (RAW264.7 [1]; raw264.7): 14 nM |
| – | CCOC(=O)C1=CCCC[C@H]1S(=O)(=O)Cc1ccc(F)cc1Cl | Activity (Mus musculus [2]): Non-toxic; ED50 (Mus musculus [4]): 1.85 mg/kg; IC50 (RAW264.7 [5]): 8.3 nM; inhibition in vivo at 10 mg/kg (Mus musculus [6]): 76%; inhibition in vivo at 3 mg/kg (Mus musculus [7]): 54%; IC50 (RAW264.7 [8]): 1.5 nM; inhibition in vivo at 1 mg/kg (Mus musculus [9]): 27% |
| > 10000 nM | CCOC(=O)C1=CCCCC1NS(=O)(=O)c1ccc(F)cc1Cl (stereo not given) | – |
| 23 nM | CCOC(=O)C1=CCCCC1S(=O)(=O)Cc1cc(Cl)ccc1F (stereo not given) | – |
| – | CCOC(=O)C1=CCCCC1S(=O)(=O)C(C)c1ccc(F)cc1Cl (stereo in doubt; 22b) | IC50 (RAW264.7 [1]; raw264.7): 102 nM |
